Measured values from different studies.
Lines come from different studies, so protocols differ.
Organism: Mycobacterium tuberculosis
Observed: microbial growth

Structure (SMILES) | test | system | setting | MIC
CCOC(=O)c1c(NC(=O)c2cc(C(F)(F)F)cc(C(F)(F)F)c2)sc2c1CCN(CC)C2 | resazurin | H37RV |  | > 200 µM
CC[C@@H](CO)NCCN[C@@H](CC)CO |  | H37RV | 14 days | 0.78 µg/mL
CC[C@@H](CO)NCCN[C@@H](CC)CO |  | H37RV | 7 days | 0.8 µg/mL
CO[C@H]1/C=C/O[C@@]2(C)Oc3c(C)c(O)c4c(O)c(c(/C=N/N5CCN(C)CC5)c(O)c4c3C2=O)NC(=O)/C(C)=C\C=C\[C@H](C)[C@H](O)[C@@H](C)[C@@H](O)[C@@H](C)[C@H](OC(C)=O)[C@@H]1C |  | H37RV | 14 days | 0.17 µg/mL
O=C1c2cccc(O)c2C(=O)c2c(O)cc(CO)cc21 | resazurin | H37RV |  | > 320 µM
CO[C@H]1/C=C/O[C@@]2(C)Oc3c(C)c(O)c4c(O)c(c(/C=N/N5CCN(C)CC5)c(O)c4c3C2=O)NC(=O)/C(C)=C\C=C\[C@H](C)[C@H](O)[C@@H](C)[C@@H](O)[C@@H](C)[C@H](OC(C)=O)[C@@H]1C | resazurin | ATCC35801 ERDMAN | 7 days | 0.05 µg/mL
COc1cccc2c1C(=O)c1c(O)c3c(c(O)c1C2=O)C[C@@](O)(C(=O)CO)C[C@@H]3O[C@H]1C[C@H](N)[C@H](O)[C@H](C)O1 | resazurin | H37RV |  | 5 µM
CCOC(=O)c1c(NC(=O)c2cc(C(F)(F)F)cc(C(F)(F)F)c2)sc2c1CCN(C(=O)OC(C)(C)C)C2 | resazurin | H37RV |  | < 100 µM
O=C(O)c1cc(O)c2c(c1)C(=O)c1cccc(O)c1C2=O | resazurin | H37RV |  | > 320 µM
CCN1CCc2c(sc(N)c2C(=O)NC23CC4CC(CC(C4)C2)C3)C1 | resazurin | H37RV |  | > 200 µM
